Consider 1 substance from article PMC7210785 (Cancer cell, 2019).

For this experiment, the target named is T1, RNF2 (Homo sapiens, UniProt Q99496).
T1 sequence (Q99496 2-336): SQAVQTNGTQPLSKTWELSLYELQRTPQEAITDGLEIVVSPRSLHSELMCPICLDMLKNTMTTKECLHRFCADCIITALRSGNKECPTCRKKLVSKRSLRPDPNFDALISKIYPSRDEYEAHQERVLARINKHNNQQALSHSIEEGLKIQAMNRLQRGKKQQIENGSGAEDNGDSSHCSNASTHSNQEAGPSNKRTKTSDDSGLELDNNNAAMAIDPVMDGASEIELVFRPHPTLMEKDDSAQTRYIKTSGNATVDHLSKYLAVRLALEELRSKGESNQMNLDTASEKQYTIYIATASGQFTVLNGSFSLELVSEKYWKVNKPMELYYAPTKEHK
The experiment is classed as cell-based. The gist of the method: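 RNF2-PRC1 complex immunoprecipitated from PC3 cells, washed, then preincubated with test compound for 30 min at 4 °C. Products run on SDS-PAGE and immunoblotted with anti-H2A. In cells, histones acid-extracted (0.4N H2SO4) from nuclear extracts and probed for H2A/H2AUb.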

One may read the IC50 as the point on the concentration scale where inhibition reaches its midpoint. GW-516 [compound 4] gave an IC50 of about 470 nM.
